Compound activity (PubChem BioAssay)
KCNQ1 pot: potentiators or activators of human KCNQ1 potassium channel; AID 2648; P51787; CHO-K1 KCNQ1, thallium flux FluxOR fluorescence; active compounds read high; 0.35% of 310,000 active; B-score at 10 µM;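 active = fluorescence ratio B-score, a plate-corrected score, at least three library SD, with initial intensity B-score within 5 SD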
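Assay system: stable KCNQ1 CHO-K1 line; medium: assay buffer, equal DMSO in all wells; timing: 90 min dye loading and 20 min compound exposure, both at room temperature; technique: kinetic FluxOR thallium fluorescence, 10-s 1-Hz baseline, 110-s post-stimulus read; read-out basis: B score of baseline-normalized fluorescence ratio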
PHOSPHO1 block: PHOSPHO1 (human) inhibition; Q8TCT1; recombinant PHOSPHO1, absorbance phosphatase assay; inhibition, % at 13.3 µM; 1.1% of 290,000 active; AID 1565; in the data active = inhibition above about 60%
KCNK9 block: human KCNK9 channel inhibition | Q9NPC2 | HEK293 KCNK9, FluxOR thallium flux fluorescence; active compounds read low | B-score at 10 µM | 1.2% of 310,000 active | AID 488922;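 active = ratio B-score over 3 SD below the library mean, with starting fluorescence within 5 SD of its mean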;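 also: negative B-score means less thallium flux so channel inhibition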
KCNQ1 inh: blocks the human KCNQ1 potassium channel. P51787. CHO-K1 KCNQ1, FluxOR thallium flux fluorescence; active compounds read high. B-score at 10 µM. 1.3% of 310,000 active. AID 2642;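 active = compounds whose thallium flux B-score, printed positive for inhibition, exceeds three library SD while starting fluorescence stays within three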;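 also: channel opened by potassium depolarization with thallium stimulus after 20 min compound exposure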
hERG rescue: hERG (human) protection from proarrhythmic block; Q12809; 0.51% of 310,000 active; activation (rescue from dofetilide block), less the hit threshold, % at 10 µM; CHO-hERG, FluxOR thallium flux, dofetilide IC70 present;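 active = activation above the mean of controls blocked by dofetilide plus 5 SD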;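 also: thallium influx through hERG after potassium depolarization seen as dye fluorescence rise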
Target sequence (Q12809 whole entry, looked up): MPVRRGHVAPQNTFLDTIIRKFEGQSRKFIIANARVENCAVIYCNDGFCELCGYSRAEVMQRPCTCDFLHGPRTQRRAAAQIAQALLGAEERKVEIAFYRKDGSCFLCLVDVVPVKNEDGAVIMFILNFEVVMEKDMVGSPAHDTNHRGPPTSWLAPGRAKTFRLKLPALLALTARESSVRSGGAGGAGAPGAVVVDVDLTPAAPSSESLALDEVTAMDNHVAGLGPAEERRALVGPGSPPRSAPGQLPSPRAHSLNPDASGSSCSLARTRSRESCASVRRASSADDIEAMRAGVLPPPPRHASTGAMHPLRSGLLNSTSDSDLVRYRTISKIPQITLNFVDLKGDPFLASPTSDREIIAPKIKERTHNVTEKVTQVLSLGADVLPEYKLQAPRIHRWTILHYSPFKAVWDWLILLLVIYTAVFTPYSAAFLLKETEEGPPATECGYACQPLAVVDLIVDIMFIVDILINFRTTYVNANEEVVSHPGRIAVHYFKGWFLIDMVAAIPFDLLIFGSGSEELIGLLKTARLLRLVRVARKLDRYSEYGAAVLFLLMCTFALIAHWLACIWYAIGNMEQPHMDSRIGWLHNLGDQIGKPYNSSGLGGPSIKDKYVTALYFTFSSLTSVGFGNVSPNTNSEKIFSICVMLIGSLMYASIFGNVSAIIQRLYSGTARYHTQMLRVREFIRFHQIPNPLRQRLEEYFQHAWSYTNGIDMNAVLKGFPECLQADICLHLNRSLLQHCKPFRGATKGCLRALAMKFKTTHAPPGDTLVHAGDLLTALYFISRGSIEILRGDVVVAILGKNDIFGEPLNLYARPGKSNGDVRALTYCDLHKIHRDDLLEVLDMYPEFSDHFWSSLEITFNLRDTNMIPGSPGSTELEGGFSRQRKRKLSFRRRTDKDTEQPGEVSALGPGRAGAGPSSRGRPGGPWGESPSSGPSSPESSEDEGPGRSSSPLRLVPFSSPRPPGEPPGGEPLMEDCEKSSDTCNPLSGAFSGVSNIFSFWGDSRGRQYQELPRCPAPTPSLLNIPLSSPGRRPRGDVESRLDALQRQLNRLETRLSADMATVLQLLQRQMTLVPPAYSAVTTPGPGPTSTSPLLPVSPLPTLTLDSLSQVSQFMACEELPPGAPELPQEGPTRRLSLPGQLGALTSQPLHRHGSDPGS
KCNK3 inh: human KCNK3 channel inhibition, primary screen; CHO-KCNK3 thallium flux, FluxOR fluorescence; active compounds read low; B-score at 10 µM; 0.84% of 340,000 active; O14649; AID 602410;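 active = B-score under library mean minus 4 SD, starting fluorescence ratio at most library mean plus 5 SD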;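 also: more negative B-score means stronger inhibition of thallium flux through KCNK3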
Active calls of the source: *; i = inactive; x = not tested or not shown. Rows were chosen to be rich in hits. Some 4% of all compounds tested hit in one or more screens of this group.

SMILES | KCNQ1 pot | PHOSPHO1 block | KCNK9 block | KCNQ1 inh | hERG rescue | KCNK3 inh
CCOc1ccccc1NC(=O)c1ccc2c(=O)n3c(nc2c1)CCCCC3 | i | 75* | i | i | -15 | i
Cc1cc(Cl)ccc1NNC(=O)CCc1ccccc1 | i | 29 | i | i | 2 | i
CCOc1ccc(N(CC(=O)N2CCN(c3ccccc3OC)CC2)S(=O)(=O)c2ccc(F)cc2)cc1 | i | 47 | i | i | -7 | i
COc1cccc(/C=N/NC(=O)c2cccc3ccccc23)c1OC | i | x | i | i | -9 | i
CCOC(=O)CSc1cc(C(F)(F)F)nc(-c2ccccn2)n1 | i | 32 | i | i | -7 | i
COc1cccc(CNC(=O)Cn2cccc2C(=O)c2ccccc2C)c1 | i | 64* | i | i | -8 | i
CNc1nc(NC)nc(-n2c(C(F)(F)F)nc3ccccc32)n1 | i | 25 | i | i | -8 | i
O=C(NC(=S)NCc1ccc(-c2nc3ccccc3s2)cc1)c1ccco1 | i | -4 | i | i | 5.5* | i
Fc1ccc(NC(=S)NN=Cc2ccccc2Cl)cc1 | x | x | x | x | x | i
CCOC(=O)C(=Cc1ccc2c(c1)OCO2)c1ccccc1 | x | x | x | x | x | -9.8*
Cc1ccc2nsnc2c1S(=O)(=O)Nc1cccc2nsnc12 | 11* | 15 | i | i | 5.2* | i
Cc1sc(NC(=O)c2ccco2)c(C(c2cccnc2)N2CCN(c3ccc(F)cc3)CC2)c1C (centres undefined) | i | 34 | -6.6* | 8* | -12 | -12*
CCCCN1C(=N)N([C@@H](C)CN2CCC[C@H]2CN2C(N)=NC[C@H]2C(C)C)C[C@H]1[C@H](C)CC | x | x | x | x | x | i
S=C(NCCC(c1ccccc1)c1ccccc1)Nc1ccc(Cl)cc1 | i | 10 | i | 9* | -6 | i
Cc1sc2c(c1C)c(=O)nc1scc(CC(=O)O)n12 | i | 6 | i | i | -9 | i
CCN(CC)Cc1ccccc1CNC(=O)c1cccc(S(=O)(=O)Nc2ccc3c(c2)OCO3)c1 | x | x | x | x | x | -9.3*
CCOC(=O)c1c(NC(=O)CSc2nnnn2C)sc(C)c1-c1ccc(C)cc1 | i | 11 | -6.6* | i | -14 | i
c1ccc2c(Nc3ccc(N4CCOCC4)cc3)nc(N3CCOCC3)nc2c1 | i | 3 | i | i | 0 | i
COc1ccc(CN(C)C(=O)CCN2C(=O)c3ccccc3C2=O)c(OC)c1OC | i | 23 | i | i | -1 | i
COc1ccc(-c2n[nH]c(=S)n2/N=C/C=C\c2ccccc2OC)cc1 | i | 66* | i | i | -11 | i
CN(C)S(=O)(=O)c1cccc(C(=O)OCC(=O)NCc2ccc3c(c2)OCO3)c1 | i | 4 | i | i | -8 | i
CCOC(=O)N1CCN(C(=O)c2ccc3c(=O)n(CCC4=CCCCC4)c(=S)[nH]c3c2)CC1 | i | 5 | i | i | -7 | i
Cc1nc2c3cc(F)ccc3n(Cc3ccccc3F)c2s1 | i | -9 | -8* | i | -6 | i
COc1ccccc1N1CCN(C2CCCCC2NS(=O)(=O)c2ccc(Cl)cc2)CC1 (centres undefined) | i | 14 | i | i | -12 | i
O=S(=O)(NCc1nc2ccccc2[nH]1)c1ccccc1 | i | 73* | i | i | -11 | i
SMILES | KCNQ1 pot | PHOSPHO1 block | KCNK9 block | KCNQ1 inh | hERG rescue | KCNK3 inh
CC1NC(=O)NC1CCCCCC(=O)Nc1ccc(F)cc1 (centres undefined) | i | 7 | i | i | -9 | i
CN(C)c1cccc(C(=O)NNC(=O)C23CC4CC(CC(C4)C2)C3)c1 | x | x | x | x | x | i
COc1ccc(NCC(=O)N/N=C(\C)c2cc3ccccc3o2)cc1 | i | 36 | i | i | -4 | i
Cc1ccc(C)c(N2CCN(C(=O)CCS(=O)(=O)c3ccc4c(c3)NC(=O)CO4)CC2)c1 | i | 43 | i | i | -7 | i
O=C(N/N=C/c1ccc(Br)o1)c1cc([N+](=O)[O-])cc([N+](=O)[O-])c1 | i | 35 | i | i | 1 | i
Cc1cccn2c(/C=N/OCc3ccc(F)cc3)c(-c3ccc(Cl)cc3)nc12 | i | 12 | -7.8* | i | -11 | i
Cc1cc(NC(=O)CSc2nnc(-c3ccc(Br)o3)n2Cc2ccccc2)no1 | i | 66* | i | i | -7 | i
COC(=O)c1c(NC(=O)Cc2cccs2)sc(C(=O)NC2CCCCC2)c1C | i | x | i | i | 5.2* | i
CC1CCC2(CC1)NC(=S)N(c1ccccc1)N2 (centres undefined) | i | 100* | i | i | -2 | i
COc1ccc(Cc2nc3ccc(C(=O)N(C)C(C)c4nccs4)cc3o2)cc1 (centres undefined) | i | 23 | i | i | -10 | i
COc1ccccc1N1CCN(S(=O)(=O)c2cc(Br)cnc2N)CC1 | i | 64* | i | i | -2 | i
CN(CC1CCCN(CCc2ccc(Cl)cc2)C1)C(=O)CC(F)(F)F (centres undefined) | i | 39 | i | i | -5 | i
CC(NC(=O)Nc1cccc([N+](=O)[O-])c1)(C(F)(F)F)C(F)(F)F | i | -7 | i | 12* | -22 | i
Cn1c(-c2sccc2OCc2ccccc2)n[nH]c1=S | i | 99* | i | i | -16 | i
CC1CCCCC1NC(=S)NC(=O)c1sc2ccccc2c1Cl (centres undefined) | 9* | 20 | i | i | 7.2* | i
O=C(CNC(=O)c1ccccc1)N=Nc1c(O)[nH]c2ccc(Br)cc12 | i | -5 | i | i | -5 | i
CC1CCN(CCCNC(=O)c2ccc(Cn3c(=S)[nH]c4ccc(Br)cc4c3=O)cc2)CC1 | i | -127 | i | 8* | -15 | x
Cc1ccc(C(=O)N/N=C/c2ccc(-c3cccc(Cl)c3)o2)cn1 | i | 40 | i | i | -13 | i
Cc1ccc(-n2nc3c(N4CCC(C(=O)NCc5ccccc5C)CC4)nnc(C)c3c2C)cc1 | i | 24 | i | 7* | -9 | i
COc1ccc(-c2c(C)c3ccc(OCC(C)=O)cc3oc2=O)cc1 | i | 36 | i | i | 5.7* | x
O=C(c1ccc(F)cc1)c1c[nH]c(C(=O)NCCCN2CCOCC2)c1 | i | 5 | i | i | -11 | i
O=C(CNC(=O)c1cccs1)c1ccc([N+](=O)[O-])cc1 | i | 67* | i | i | -5 | i
